One test has as its system Gallus gallus. Put plainly: Reduction in vasomotor depression in chicken after single intravenous bolus injection. The format is functional. A digest of the protocol: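 Avian vasodepressor assay in conscious chickens (Coon method per U.S. Pharmacopeia, modified by Munsick et al.). Four-point Schild design against the U.S.P. posterior pituitary reference standard; results in units/mg on anhydrous weight.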

In test [1] the test system is Rattus norvegicus. Put plainly: Induction in blood pressure in rat after single intravenous bolus injection. The format is functional. A digest of the protocol: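 Pressor assay in anesthetized male rats following the U.S. Pharmacopeia procedure. Specific activity obtained by the Schild four-point design against the U.S.P. posterior pituitary reference standard; results in units/mg on anhydrous peptide weight.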

Test [2] is filed under the species Rattus norvegicus. Put plainly: Induction in uterus contraction in isolated rat uterine horns in vitro.
The test system of test [3] is Rattus norvegicus. Put plainly: Antidiuretic effect in Brattleboro rat assessed as maximal depressions of urine flow after single intravenous bolus injection. The format is functional.
In test [4] the test system is Rattus norvegicus. Briefly: Induction in blood pressure in rat at 1.6 x 10^-12 mol, single intravenous bolus injection. The format is functional, organism-based. A digest of the protocol:
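Hydrated, Inactin-anesthetized male Sprague-Dawley rats with carotid artery cannulated; arterial pressure recorded on a physiograph after a single intravenous bolus of 1.6×10^-12 mol (21 microunits).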

The test system of test [5] is Rattus norvegicus. Briefly: Reduction in fractional excretion of sodium in Sprague-Dawley rat at 1.6 x 10^-11 mol, single intravenous bolus injection. The format is functional, organism-based. The note with it: in the assay text read “1.6 x 10^-12 mol” for “1.6 x 10^-11 mol”. A digest of the protocol: (§1)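 Renal clearance in six male Sprague-Dawley rats, 250–275 g, under Inactin (10 mg/100 g ip), hydrated to 8% body weight with 2% ethanol/0.5% glucose. Infusion of 3% inulin, 1% mannitol, 0.6% NaCl, 2% alcohol at about 10 mL/h; 60 min equilibration; body temperature 37 °C. Urine volume determined gravimetrically, GFR from inulin (anthrone method), Na/K by flame photometry.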

Test [6] relates to Rattus norvegicus. Put plainly: Decrease in glomerular filtration rate in Sprague-Dawley rat at 1.6 x 10^-11 mol, single intravenous bolus injection. The format is functional, organism-based. The note with it: in the assay text read “1.6 x 10^-12 mol” for “1.6 x 10^-11 mol”. A digest of the protocol: as §1
Test [7] has as its system Rattus norvegicus. Briefly: Reduction in urine flow in Sprague-Dawley rat at 1.6 x 10^-11 mol, single intravenous bolus injection. The format is functional, organism-based. The note with it: in the assay text read “1.6 x 10^-12 mol” for “1.6 x 10^-11 mol”. Put shortly: as §1
In test [8] the test system is Rattus norvegicus. Briefly: Increase in urine osmolality in Sprague-Dawley rat measured per liter at 1.6 x 10^-12 mol, single intravenous bolus injection (reference value: 200 mosm).
Test [9] deals with Rattus norvegicus. Briefly: Decrease in glomerular filtration rate in Sprague-Dawley rat at 1.6 x 10^-12 mol, single intravenous bolus injection.
The subject of test [10] is Rattus norvegicus. Briefly: Increase in urine osmolality in Sprague-Dawley rat measured per liter at 4.2 x 10^-11 mol, single intravenous bolus injection (reference value: 200 mosm). The format is functional.
Test [11] deals with Rattus norvegicus. Put plainly: Induction in blood pressure in rat at 4.2 x 10^-11 mol, single intravenous bolus injection. The format is functional, organism-based. A digest of the protocol: (§2)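 Six male Sprague-Dawley rats (250–275 g), Inactin 10 mg/100 g i.p., hydrated to 8% body weight; carotid, jugular and bladder cannulated, 37 °C. Inulin/mannitol/NaCl infusion (300 mosm) ~10 mL/h, 60 min equilibration. Blood pressure from the carotid; urine volume weighed, four postinjection samples; GFR from inulin (anthrone); sodium by flame photometry.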

The subject of test [12] is Rattus norvegicus. Briefly: Reduction in fractional excretion of sodium in Sprague-Dawley rat at 4.2 x 10^-11 mol, single intravenous bolus injection. The format is functional, organism-based. A digest of the protocol:
as §2

For test [13], the system named is Rattus norvegicus. Briefly: Reduction in urine flow in Sprague-Dawley rat at 4.2 x 10^-11 mol, single intravenous bolus injection. The format is functional, organism-based. Put shortly:
as §2

Active and inactive are the calls of the source. No cut-off for these calls is given here. Bridge positions count the residues as written; N and C are the ends. Square brackets hold non-standard residues; d marks the D form. Peptide text beside a SMILES is read from it. ΔPro = O=C(O)[C@@H]1C=CCN1; Mpa = O=C(O)CCS

On to `N=C(N)NCCC[C@H](NC(=O)[C@@H]1CCCN1C(=O)[C@@H]1CSSCCC(=O)N[C@@H](Cc2ccccc2)C(=O)N[C@@H](Cc2ccccc2)C(=O)N[C@@H](CCC(N)=O)C(=O)N[C@@H](CC(N)=O)C(=O)N1)C(=O)NCC(N)=O` ([Mpa]FFQNCPRG-NH2; disulfide 1-6), for which the Activity with Gallus gallus was less than 1 U/mg; in the test with Rattus norvegicus [1], 29 U/mg; in the test filed under Rattus norvegicus [2], 0.3 U/mg; in the test with Rattus norvegicus [3], 810 U/mg.

For `N=C(N)NCCCC(NC(=O)[C@@H]1CCCN1C(=O)[C@@H]1CSSCCC(=O)N[C@@H](Cc2ccc(O)cc2)C(=O)N[C@@H](Cc2ccccc2)C(=O)N[C@@H](CCC(N)=O)C(=O)N[C@@H](CC(N)=O)C(=O)N1)C(=O)NCC(N)=O` (single isomer, unassigned) [DESMOPRESSIN], the Activity is listed as 160 U/mg in the test with Gallus gallus, 395 U/mg in the test with Rattus norvegicus [1], 29 U/mg in the test filed under Rattus norvegicus [2] and 1400 U/mg in the test on Rattus norvegicus [3].

For `N=C(N)NCCC[C@H](NC(=O)[C@@H]1C=CCN1C(=O)[C@@H]1CSSCCC(=O)N[C@@H](Cc2ccc(O)cc2)C(=O)N[C@@H](Cc2ccccc2)C(=O)N[C@@H](CCC(N)=O)C(=O)N[C@@H](CC(N)=O)C(=O)N1)C(=O)NCC(N)=O`, the Activity was 345 U/mg in the test on Gallus gallus, 240 U/mg in the test on Rattus norvegicus [1], 69 U/mg in the test filed under Rattus norvegicus [2] and 4134 U/mg in the test on Rattus norvegicus [3].

For `N=C(N)NCCC[C@H](NC(=O)[C@@H]1C=CCN1C(=O)[C@@H]1CSSCCC(=O)N[C@@H](Cc2ccccc2)C(=O)N[C@@H](Cc2ccccc2)C(=O)N[C@@H](CCC(N)=O)C(=O)N[C@@H](CC(N)=O)C(=O)N1)C(=O)NCC(N)=O` ([Mpa]FFQNC[ΔPro]RG-NH2; disulfide 1-6), the Activity is given as 2.9 U/mg with Gallus gallus, 6 U/mg in the test listed under Rattus norvegicus [2], 13000 U/mg in the test with Rattus norvegicus [3] and 700 milliosmole in the test on Rattus norvegicus [8]. In the test with Rattus norvegicus [4], the outcome was inactive. In addition, the inhibition entry with Rattus norvegicus [5], in the test with Rattus norvegicus [6] and with Rattus norvegicus [7] was “Active” throughout.

For the compound `N=C(N)NCCC[C@H](NC(=O)[C@@H]1CCCN1C(=O)[C@@H]1CSSC[C@H](N)C(=O)N[C@@H](Cc2ccc(O)cc2)C(=O)N[C@@H](Cc2ccccc2)C(=O)N[C@@H](CCC(N)=O)C(=O)N[C@@H](CC(N)=O)C(=O)N1)C(=O)NCC(N)=O` [VASOPRESSIN], the Activity worked out at 100 U/mg in the test with Gallus gallus; 487 U/mg in the test on Rattus norvegicus [1]; 700 milliosmole in the test with Rattus norvegicus [10]; 12 U/mg in the test filed under Rattus norvegicus [2]; 503 U/mg in the test on Rattus norvegicus [3]. The inhibition entry in the test with Rattus norvegicus [9], in the test on Rattus norvegicus [12] and in the test on Rattus norvegicus [13] was “Active” throughout. Also, in the test with Rattus norvegicus [11], the outcome was Active.

The values are drawn from ChEMBL document CHEMBL3244069, “Synthesis and biological activities of arginine-vasopressin analogues designed from a conformation-activity approach” (1979).
